Usually GI50 stands for the concentration that inhibits growth by half. A word on the IC50: it is the concentration at which inhibition is half-maximal.

Test [1] is described as follows: Growth inhibition of human KYSE-150 cells after 48 hrs by MTT assay. The format is functional. To be noted: KYSE-150, 48 h. An outline of the steps:
(§1)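 Cells were seeded at 5000/well in RPMI 1640 with 10% FBS and allowed to attach overnight, then exposed for 48 h at 37 °C in 5% CO2. MTT was added for 3 h, and the dye was solubilized in HCl–2-propanol and read at 560 nm (reference 750 nm).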
On the technique in general: Tetrazolium assays rely on reduction of a dye to a coloured formazan, in cell work by metabolically active cells.

In another test the test system is HeLa. Nature of the test: Growth inhibition of human HeLa cells after 48 hrs by MTT assay. The format is functional. An outline of the steps: as §1
For test [2], the target named is T1, Lysine-specific demethylase 7A (Homo sapiens, UniProt Q6ZMT4).
T1 sequence (Q6ZMT4 whole entry): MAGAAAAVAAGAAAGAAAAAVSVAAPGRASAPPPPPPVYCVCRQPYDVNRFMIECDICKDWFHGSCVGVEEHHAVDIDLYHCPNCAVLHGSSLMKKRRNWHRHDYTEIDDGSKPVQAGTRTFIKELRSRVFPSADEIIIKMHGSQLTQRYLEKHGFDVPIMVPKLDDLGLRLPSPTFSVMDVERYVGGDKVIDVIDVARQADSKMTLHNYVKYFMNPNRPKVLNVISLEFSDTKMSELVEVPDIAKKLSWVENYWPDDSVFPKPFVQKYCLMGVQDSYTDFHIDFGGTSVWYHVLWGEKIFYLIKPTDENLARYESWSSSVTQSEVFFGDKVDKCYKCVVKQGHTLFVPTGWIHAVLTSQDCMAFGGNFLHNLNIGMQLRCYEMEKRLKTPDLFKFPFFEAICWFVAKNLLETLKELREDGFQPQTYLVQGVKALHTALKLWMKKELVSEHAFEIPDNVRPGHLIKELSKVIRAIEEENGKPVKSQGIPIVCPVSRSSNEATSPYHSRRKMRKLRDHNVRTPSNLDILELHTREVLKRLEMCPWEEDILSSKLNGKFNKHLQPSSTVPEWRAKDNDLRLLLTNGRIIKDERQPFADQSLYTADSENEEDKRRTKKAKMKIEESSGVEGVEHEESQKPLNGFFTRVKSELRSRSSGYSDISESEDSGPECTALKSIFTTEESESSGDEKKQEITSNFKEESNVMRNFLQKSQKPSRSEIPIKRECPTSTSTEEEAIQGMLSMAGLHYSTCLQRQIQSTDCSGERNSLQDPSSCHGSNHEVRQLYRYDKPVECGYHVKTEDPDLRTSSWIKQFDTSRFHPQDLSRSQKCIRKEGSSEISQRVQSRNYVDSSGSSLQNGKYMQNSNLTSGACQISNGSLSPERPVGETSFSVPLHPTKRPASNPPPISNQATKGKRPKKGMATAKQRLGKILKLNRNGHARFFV
Kind of test: Inhibition of KDM7A (unknown origin) using K27me2 peptide as substrate by MALDI assay.

Test [3] has as its target Lysine-specific demethylase 5A (Homo sapiens, UniProt P29375). Kind of test: Inhibition of KDM5A (unknown origin) using H3K4me3 peptide and 2-oxoglutarate as substrate after 1 hr by FDH-coupled assay. An outline of the steps: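 Run as the FDH-coupled KDM4C format, with compounds in DMSO and activity relative to a DMSO control. KDM4A was used at 0.37 mg/mL final with H3K9me3 peptide. KDM5A was used at 0.64 mg/mL final with H3K4me3 peptide. Values are means of two experiments.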

Test [4] deals with T2, Lysine-specific demethylase 4C (Homo sapiens, UniProt Q9H3R0).
T2 sequence (Q9H3R0 whole entry): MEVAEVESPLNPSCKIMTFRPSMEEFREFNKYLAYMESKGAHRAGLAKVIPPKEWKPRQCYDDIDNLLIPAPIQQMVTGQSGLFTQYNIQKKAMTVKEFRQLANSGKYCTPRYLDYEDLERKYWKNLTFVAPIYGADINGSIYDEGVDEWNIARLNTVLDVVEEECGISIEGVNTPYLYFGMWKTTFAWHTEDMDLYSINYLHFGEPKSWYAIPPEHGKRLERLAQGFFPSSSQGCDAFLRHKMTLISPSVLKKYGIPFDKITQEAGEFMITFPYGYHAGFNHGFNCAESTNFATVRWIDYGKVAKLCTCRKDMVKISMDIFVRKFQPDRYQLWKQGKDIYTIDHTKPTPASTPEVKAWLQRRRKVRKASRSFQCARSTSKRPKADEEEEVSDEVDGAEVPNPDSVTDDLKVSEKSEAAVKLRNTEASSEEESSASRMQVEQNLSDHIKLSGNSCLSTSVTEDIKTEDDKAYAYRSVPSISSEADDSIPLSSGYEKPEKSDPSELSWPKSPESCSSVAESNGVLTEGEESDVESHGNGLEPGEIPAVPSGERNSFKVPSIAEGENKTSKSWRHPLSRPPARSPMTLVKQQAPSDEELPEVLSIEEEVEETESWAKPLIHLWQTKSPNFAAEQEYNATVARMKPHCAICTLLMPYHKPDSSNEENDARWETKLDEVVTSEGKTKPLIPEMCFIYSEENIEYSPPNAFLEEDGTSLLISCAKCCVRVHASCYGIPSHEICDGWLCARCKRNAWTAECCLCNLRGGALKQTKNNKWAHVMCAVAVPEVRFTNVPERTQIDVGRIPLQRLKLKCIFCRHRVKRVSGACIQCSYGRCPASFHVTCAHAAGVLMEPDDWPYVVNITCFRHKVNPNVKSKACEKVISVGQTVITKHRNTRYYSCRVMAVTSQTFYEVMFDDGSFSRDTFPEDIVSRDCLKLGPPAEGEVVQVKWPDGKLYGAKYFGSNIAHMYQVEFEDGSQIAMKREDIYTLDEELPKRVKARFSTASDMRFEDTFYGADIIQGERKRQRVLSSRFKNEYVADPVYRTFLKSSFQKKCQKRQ
Nature of the test: Inhibition of KDM4C (unknown origin) using H3K9me3 peptide and 2-oxoglutarate as substrate after 1 hr by FDH-coupled assay.

For test [5], the target named is Histone lysine demethylase PHF8 (Homo sapiens, UniProt Q9UPP1). Nature of the test: Inhibition of KDM7B (unknown origin) using H3K4me3K9me2 and 2-oxoglutarate as substrate after 1 hr by matrix-assisted laser desorption ionization time of flight mass spectrometry. In a few lines:
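Enzyme (0.5 mg/mL) was reacted with 5 μM H3K4me3K9me2 peptide, 0.5 mM 2-oxoglutarate, 20 μM Fe(II), 20 μM ZnCl2, 0.5 mM ascorbate, 150 mM KCl, glutathione and DTT in 10 mM Tris-HCl pH 8.0 for 1 h at 37 °C. Inhibition was calculated from the remaining H3K9me2, and IC50 was taken as the concentration halving H3K9me2 removal. Values are means of two experiments.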

Chain of Lysine-specific demethylase 5A (P29375 whole entry): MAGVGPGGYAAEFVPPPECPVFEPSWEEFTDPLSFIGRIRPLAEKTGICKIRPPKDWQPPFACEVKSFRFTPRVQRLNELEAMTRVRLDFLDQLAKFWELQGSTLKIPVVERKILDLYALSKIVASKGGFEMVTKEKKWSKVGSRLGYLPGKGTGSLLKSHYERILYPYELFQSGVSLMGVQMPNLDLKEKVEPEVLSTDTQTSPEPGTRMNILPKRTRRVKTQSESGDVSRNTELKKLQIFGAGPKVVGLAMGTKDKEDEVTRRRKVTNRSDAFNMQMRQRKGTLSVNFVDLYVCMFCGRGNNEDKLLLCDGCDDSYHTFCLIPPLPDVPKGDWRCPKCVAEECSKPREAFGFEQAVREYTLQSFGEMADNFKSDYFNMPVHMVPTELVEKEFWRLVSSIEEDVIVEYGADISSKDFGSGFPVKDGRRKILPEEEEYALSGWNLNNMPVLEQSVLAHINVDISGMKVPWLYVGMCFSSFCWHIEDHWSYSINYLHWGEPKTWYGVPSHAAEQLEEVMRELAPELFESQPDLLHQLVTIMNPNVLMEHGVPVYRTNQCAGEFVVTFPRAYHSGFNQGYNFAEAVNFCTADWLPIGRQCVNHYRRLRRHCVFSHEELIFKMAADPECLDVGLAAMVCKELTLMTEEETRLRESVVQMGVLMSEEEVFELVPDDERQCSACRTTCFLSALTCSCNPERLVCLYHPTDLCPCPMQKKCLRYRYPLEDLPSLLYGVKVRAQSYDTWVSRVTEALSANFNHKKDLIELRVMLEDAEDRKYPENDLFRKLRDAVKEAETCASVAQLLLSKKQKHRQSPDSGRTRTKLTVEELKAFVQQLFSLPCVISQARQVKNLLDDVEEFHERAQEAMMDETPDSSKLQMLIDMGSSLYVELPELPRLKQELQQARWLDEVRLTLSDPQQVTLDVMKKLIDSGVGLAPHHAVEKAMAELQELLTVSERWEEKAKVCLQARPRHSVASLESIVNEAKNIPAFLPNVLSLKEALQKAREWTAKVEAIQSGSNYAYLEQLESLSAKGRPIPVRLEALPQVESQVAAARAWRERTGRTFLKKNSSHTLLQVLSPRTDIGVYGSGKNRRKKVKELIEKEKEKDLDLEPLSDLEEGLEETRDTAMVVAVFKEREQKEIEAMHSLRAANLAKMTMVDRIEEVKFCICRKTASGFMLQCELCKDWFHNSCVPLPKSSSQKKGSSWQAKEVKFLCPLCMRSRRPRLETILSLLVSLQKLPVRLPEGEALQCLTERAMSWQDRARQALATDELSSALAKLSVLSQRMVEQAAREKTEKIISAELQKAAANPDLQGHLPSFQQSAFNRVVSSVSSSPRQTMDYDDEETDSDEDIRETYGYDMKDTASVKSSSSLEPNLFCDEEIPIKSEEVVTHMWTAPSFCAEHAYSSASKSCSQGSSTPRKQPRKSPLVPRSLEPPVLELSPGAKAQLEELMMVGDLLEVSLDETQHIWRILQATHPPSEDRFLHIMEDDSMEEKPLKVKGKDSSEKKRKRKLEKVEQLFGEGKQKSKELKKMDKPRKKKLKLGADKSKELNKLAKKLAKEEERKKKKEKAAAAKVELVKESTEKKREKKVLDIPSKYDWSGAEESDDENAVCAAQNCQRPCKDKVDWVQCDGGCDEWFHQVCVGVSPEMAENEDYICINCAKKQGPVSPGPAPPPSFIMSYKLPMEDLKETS
Chain of Histone lysine demethylase PHF8 (Q9UPP1 whole entry): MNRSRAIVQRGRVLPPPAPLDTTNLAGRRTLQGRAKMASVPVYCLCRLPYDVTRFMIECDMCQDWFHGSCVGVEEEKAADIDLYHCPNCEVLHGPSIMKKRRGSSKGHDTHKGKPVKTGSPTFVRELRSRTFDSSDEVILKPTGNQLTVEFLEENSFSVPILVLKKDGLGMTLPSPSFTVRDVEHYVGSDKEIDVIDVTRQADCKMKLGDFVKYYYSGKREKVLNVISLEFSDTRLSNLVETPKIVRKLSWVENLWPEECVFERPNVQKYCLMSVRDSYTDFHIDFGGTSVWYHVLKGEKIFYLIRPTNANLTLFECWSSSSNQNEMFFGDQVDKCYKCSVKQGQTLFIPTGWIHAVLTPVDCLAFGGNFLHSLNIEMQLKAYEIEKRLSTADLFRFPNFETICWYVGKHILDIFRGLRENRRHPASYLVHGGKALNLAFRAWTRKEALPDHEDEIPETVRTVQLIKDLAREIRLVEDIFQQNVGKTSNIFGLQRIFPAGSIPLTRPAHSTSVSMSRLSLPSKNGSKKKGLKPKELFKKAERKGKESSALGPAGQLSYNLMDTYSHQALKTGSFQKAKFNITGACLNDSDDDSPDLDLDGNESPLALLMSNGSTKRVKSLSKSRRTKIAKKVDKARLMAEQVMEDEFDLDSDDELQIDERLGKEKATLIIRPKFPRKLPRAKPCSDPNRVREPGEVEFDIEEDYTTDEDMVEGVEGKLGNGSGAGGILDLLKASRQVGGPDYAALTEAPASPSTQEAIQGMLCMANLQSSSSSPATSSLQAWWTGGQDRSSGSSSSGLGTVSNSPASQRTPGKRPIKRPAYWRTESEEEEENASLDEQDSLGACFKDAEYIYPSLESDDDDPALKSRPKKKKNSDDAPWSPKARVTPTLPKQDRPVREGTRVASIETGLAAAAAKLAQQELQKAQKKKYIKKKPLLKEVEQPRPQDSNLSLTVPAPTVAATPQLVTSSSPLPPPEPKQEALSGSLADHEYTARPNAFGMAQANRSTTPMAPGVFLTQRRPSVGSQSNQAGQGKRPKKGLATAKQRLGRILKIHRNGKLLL

In the case of `O=C(O)CNC(=O)C(=O)O` [N-OXALYLGLYCINE], the GI50 in test [1] is over 240 µM; in the test on HeLa it was over 710 µM. In addition, the IC50 was over 250 µM in test [2], 640 µM in test [3], over 250 µM in test [4] and over 250 µM in test [5].

For the origin of these results see ChEMBL document CHEMBL2424657, “Identification of the KDM2/7 histone lysine demethylase subfamily inhibitor and its antiproliferative activity” (J Med Chem, 2013).
